In ChEMBL document CHEMBL1139484, “Design, synthesis, and binding studies of new potent ligands of cannabinoid receptors” (J Med Chem, 2005) one finds IC50, Ki and Selectivity ratio data, which are given here for 19 compounds.

Experiment [1] can be described thus: Inhibition of anandamide membrane transporter in RBL-2H3 cells assessed as [14C]anandamide uptake. The experiment is classed as cell-based, Rattus norvegicus. An outline of the steps:
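RBL-2H3 cells incubated with [14C]anandamide (4 µM) for 5 min at 37 °C, with or without varying inhibitor concentrations. Medium extracted with CHCl3/CH3OH (2:1); residual radioactivity taken as measure of uptake. IC50 from fit; mean of 3 experiments.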

A further experiment has as its target Cannabinoid receptor 2 (Homo sapiens, UniProt P34972). The experiment can be described thus: Displacement of [3H]CP-55940 from human CB2 receptor expressed in COS cells. The experiment is classed as cell-based. Background: Displacement assays read how much labelled ligand stays bound in the presence of the test substance.
In the next experiment the target is Cannabinoid receptor 1 (Homo sapiens, UniProt P21554). Kind of experiment: Displacement of [3H]CP-55940 from human CB1 receptor expressed in COS cells. Format: cell-based.
Cannabinoid receptor 1, sequence (P21554 whole entry): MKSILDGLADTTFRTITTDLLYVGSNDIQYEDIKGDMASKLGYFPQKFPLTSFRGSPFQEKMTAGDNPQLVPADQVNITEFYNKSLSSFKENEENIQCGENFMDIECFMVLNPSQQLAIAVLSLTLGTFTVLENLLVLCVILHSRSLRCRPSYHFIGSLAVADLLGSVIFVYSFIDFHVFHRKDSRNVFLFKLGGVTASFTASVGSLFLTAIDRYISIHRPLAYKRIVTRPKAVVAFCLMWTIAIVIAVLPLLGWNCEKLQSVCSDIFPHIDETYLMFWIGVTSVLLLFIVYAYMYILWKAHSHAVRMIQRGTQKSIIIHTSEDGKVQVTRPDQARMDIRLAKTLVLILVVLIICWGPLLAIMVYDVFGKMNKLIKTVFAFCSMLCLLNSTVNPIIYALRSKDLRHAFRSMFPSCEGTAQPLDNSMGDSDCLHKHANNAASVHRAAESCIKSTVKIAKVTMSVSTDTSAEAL
Experiment [2] concerns the target Cannabinoid receptor (Homo sapiens) (UniProt P34972+P21554). Kind of experiment: Selectivity for human CB2 receptor over human CB1 receptor. Format: protein assay. The gist of the method:
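Ratio of Ki values from [3H]CP-55,940 (0.5 nM) displacement on P2 membranes of COS cells transfected with human CB1 or CB2; Ki from IC50 by Cheng-Prusoff, mean of 3 experiments.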

The target in experiment [3] is T1, Fatty-acid amide hydrolase 1 (Rattus norvegicus, UniProt P97612).
T1 sequence (P97612 whole entry): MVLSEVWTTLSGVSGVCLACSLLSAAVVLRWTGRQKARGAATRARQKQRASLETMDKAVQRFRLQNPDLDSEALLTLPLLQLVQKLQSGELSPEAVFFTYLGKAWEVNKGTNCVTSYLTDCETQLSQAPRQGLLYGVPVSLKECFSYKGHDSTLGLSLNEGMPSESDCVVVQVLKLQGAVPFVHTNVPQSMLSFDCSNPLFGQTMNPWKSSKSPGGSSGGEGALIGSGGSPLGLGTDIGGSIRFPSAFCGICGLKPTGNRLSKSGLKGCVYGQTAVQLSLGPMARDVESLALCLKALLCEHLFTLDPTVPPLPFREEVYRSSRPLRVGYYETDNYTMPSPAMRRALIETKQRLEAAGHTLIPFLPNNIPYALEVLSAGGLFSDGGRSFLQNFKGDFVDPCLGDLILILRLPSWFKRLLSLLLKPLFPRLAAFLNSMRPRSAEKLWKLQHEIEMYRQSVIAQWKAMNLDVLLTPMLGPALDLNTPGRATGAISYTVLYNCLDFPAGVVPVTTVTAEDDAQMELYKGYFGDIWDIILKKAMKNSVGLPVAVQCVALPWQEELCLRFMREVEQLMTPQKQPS
The experiment can be described thus: Inhibition of rat brain FAAH assessed as [14C]anandamide hydrolysis. An outline of the steps: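 Rat brain membranes incubated with [14C]anandamide (6 µM) and increasing compound concentrations in 50 mM Tris-HCl pH 9, 30 min, 37 °C. Mixture extracted with 2 volumes CHCl3/CH3OH (2:1); [14C]ethanolamine in aqueous phase counted by scintillation. IC50 reported; mean of 3 experiments.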

Structures are written as SMILES.

Cannabinoid receptor 2, sequence (P34972 whole entry): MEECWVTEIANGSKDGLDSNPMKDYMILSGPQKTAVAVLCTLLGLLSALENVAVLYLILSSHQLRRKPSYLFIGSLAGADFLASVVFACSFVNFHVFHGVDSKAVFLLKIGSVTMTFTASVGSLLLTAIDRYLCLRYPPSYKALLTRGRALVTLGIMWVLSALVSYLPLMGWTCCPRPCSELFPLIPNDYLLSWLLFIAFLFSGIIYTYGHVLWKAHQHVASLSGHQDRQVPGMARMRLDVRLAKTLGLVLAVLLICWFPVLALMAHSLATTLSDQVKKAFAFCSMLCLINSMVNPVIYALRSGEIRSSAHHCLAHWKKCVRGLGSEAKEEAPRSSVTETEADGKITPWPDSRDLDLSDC
Cannabinoid receptor (Homo sapiens), sequence (P21554 whole entry, looked up): as the sequence (P21554 whole entry) above
Cannabinoid receptor (Homo sapiens), sequence (P34972 whole entry, looked up): as the sequence (P34972 whole entry) above

On to `CCCCCCCCCCCCCCCc1cccc(OCCCCCC(=O)Nc2ccc(O)cc2)c1`, for which the 50% inhibitory concentration (IC50) in experiment [1] was greater than 25 µM.

With `O=C(CCCCCCCCCCCCCCCOc1cccc(O)c1)Nc1ccc(O)cc1`, the affinity on Cannabinoid receptor 2 corresponds to a Ki of 10 µM.

Regarding `CCCCCCCCCCCCCCCc1cccc(OCCCCCC(=O)NCCO)c1`, the IC50 in experiment [1] is greater than 25 µM.

Compound `CCCCCCc1ccc(OCCCCCCCCCCCCCCCC(=O)Nc2ccc(O)cc2)cc1O` registered a Ki on Cannabinoid receptor 1 greater than 10 µM.

In the case of `CCCCCCc1ccc(OCCCCCCCCCCC(=O)NC2CC2)cc1O`, the IC50 in experiment [1] is greater than 25 µM. Further, the Selectivity ratio in experiment [2] came to 26. The inhibition constant (Ki) at Cannabinoid receptor 1 was greater than 10 µM.

Regarding `CCCCCc1cc(O)cc(OCCCCCCCCCCC(=O)NC2CC2)c1`, the IC50 in experiment [1] worked out at 17 µM.

`CCCCCCc1ccc(O)cc1OCCCCCCCCCCC(=O)NCCO`: the 50% inhibitory concentration (IC50) in experiment [1] was greater than 25 µM.

The compound `CCCCCCc1ccc(OCCCCCCCCCCC(=O)NCCO)cc1O` came in with a Ki on Cannabinoid receptor 1 greater than 10 µM.

In the case of `CCCCCCc1ccc(O)cc1OCCCCCC(=O)NCCO`, the Ki at Cannabinoid receptor 2 was greater than 10 µM.

Turning to `CCCCCc1cc(O)cc(OCCCCCCCCCCCCCCCC(=O)NC2CC2)c1`, on Cannabinoid receptor 1, the inhibition constant (Ki) is greater than 10 µM.

On to `CCCCCCc1ccc(O)cc1OCCCCCCCCCCC(=O)NC1CC1`, for which the figures for the half-maximal inhibitory concentration (IC50) in experiment [3] and in experiment [1] were greater than 25 µM and 13 µM, respectively.

Regarding `O=C(CCCCCCCCCCOc1cccc(O)c1)NCCO`, the Ki on Cannabinoid receptor 1 was greater than 10 µM.

Regarding `CCCCCCc1ccc(OCCCCCCCCCCC(=O)Nc2ccc(O)cc2)cc1O`, the 50% inhibitory concentration (IC50) in experiment [1] is greater than 25 µM. This compound also registered a Ki at Cannabinoid receptor 2 greater than 10 µM.

Turning to `O=C(CCCCCCCCCCOc1cccc(O)c1)NC1CC1`, the inhibitory constant (Ki) on Cannabinoid receptor 1 is greater than 10 µM.

`O=C(CCCCCCCCCCCCCCCOc1cccc(O)c1)NCCO` returned an inhibition constant (Ki) on Cannabinoid receptor 1 greater than 10 µM.

Take `CCCCCc1cc(O)cc(OCCCCCCCCCCCCCCCC(=O)Nc2ccc(O)cc2)c1`: the inhibition constant (Ki) on Cannabinoid receptor 1 was greater than 10 µM.

As for `CCCCCc1cc(O)cc(OCCCCCCCCCCC(=O)NCCO)c1`, the IC50 in experiment [1] worked out at 25 µM.

On to `CCCCCCc1ccc(O)cc1OCCCCCCCCCCC(=O)Nc1ccc(O)cc1`, for which the half-inhibitory concentration (IC50) in experiment [1] was greater than 25 µM.

In turn, `O=C(CCCCCCCCCCOc1cccc(O)c1)Nc1ccc(O)cc1` showed a Ki at Cannabinoid receptor 2 greater than 10 µM.

By IC50 is commonly meant the concentration that inhibits the measured activity by half. Usually Ki stands for the equilibrium dissociation constant of an inhibitor or competing ligand from its target. Read a low Ki as tighter binding.
